Hits are enriched below; roughly 3.7% of the tested compounds scored in any of these assays.
AHR act: AHR activators, primary screen, cell-based, luminescence, luciferase reporter, human | AHR-responsive luciferase reporter cells | activation, % at 5 µM | hit rate 2.5% among 320,000; in the data active = activation above about 47%;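 also: 0% = vehicle wells and 100% = reference agonist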
Target sequence (P35869 whole entry, looked up): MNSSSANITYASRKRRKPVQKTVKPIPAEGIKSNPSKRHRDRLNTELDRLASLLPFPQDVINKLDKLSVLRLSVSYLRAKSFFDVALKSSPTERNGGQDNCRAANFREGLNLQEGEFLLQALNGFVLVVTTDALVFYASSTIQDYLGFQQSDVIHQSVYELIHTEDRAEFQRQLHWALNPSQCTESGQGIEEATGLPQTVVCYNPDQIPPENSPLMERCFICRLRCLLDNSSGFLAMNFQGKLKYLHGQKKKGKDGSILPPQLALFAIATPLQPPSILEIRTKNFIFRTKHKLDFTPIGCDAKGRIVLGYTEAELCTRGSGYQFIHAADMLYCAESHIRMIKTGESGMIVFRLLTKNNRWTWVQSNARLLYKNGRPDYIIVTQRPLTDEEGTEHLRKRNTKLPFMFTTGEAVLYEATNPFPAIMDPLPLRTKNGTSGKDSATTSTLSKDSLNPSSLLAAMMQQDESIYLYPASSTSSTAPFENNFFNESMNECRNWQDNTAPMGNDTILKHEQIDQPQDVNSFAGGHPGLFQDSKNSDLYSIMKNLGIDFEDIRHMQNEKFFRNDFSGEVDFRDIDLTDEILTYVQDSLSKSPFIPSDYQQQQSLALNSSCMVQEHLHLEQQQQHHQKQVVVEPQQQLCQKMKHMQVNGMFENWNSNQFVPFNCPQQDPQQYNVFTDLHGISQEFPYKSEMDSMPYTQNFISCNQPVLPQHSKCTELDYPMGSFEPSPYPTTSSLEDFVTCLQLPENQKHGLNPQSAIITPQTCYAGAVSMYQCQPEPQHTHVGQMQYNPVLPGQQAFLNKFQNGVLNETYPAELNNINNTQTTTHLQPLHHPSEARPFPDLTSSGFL
GAA850 FXN act: FXN promoter activators, primary screen, cell-based, luciferase luminescence, HEK293 lucGAA850 | HEK293 lucGAA850 FXN promoter luciferase reporter, 24 h; percent of 10 µM SAHA response | activation, % at 6 µM | AID 540364, 2011 | hit rate 0.56% among 360,000;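 active = activation above the average of all compounds screened plus 3 SD, cutoff fixed separately per campaign, cut at about 7.5% in these data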;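 also: 0% = DMSO wells and 100% = 10 µM SAHA wells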
SR-BI uptake up: activators of SR-BI mediated DiI-HDL uptake, primary screen, ldlA[mSR-BI] CHO cells, DiI fluorescence; hit rate 0.096% among 320,000; AID 504775, 2011; activation, % at 12.5 µM; 3 h; 100 = double the neutral-control signal;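 active = mean replicate activation of at least 60% and every replicate at or above 60%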;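 also: 0% = median plate neutral-control signal and 100% = twice that signal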
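Test system: SR-BI-overexpressing, LDLR-lacking CHO cells. Measured by: DiI fluorescence, bottom read. Medium: Ham's F12 with 0.5% BSA, HEPES 25 mM, pH 7.4. Timing: 3 h uptake period with compound, 37 °C.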
SR-BI DiI inh: inhibitors of SR-BI mediated HDL lipid uptake, primary screen, ldlA[mSR-BI] cells, fluorescence, single point; Scavenger receptor class B member 1 (Mus musculus), Q61009; ldlA[mSR-BI] CHO cells, DiI-HDL uptake fluorescence, 3 h; inhibition, % at 12.5 µM; hit rate 0.96% among 320,000; AID 488896, 2010;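 active = mean replicate inhibition of at least 70% and a set share of replicates each scoring 70 or more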;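 also: 0% = median of neutral control wells and 100% = median of positive control wells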
JMJD2C inh: inhibitors of GASC-1 histone demethylase, primary screen, biochemical, fluorescence, DELFIA europium; Lysine-specific demethylase 4C (Homo sapiens), Q9H3R0; GST-JMJD2C(1-420) H3K9me3 demethylation; inhibition, % at 2.35 µM; hit rate 0.069% among 330,000; AID 2099, 2009;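 active = more than half of a compound's replicate wells show inhibition beyond 50%, single wells judged on their own value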;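 also: signal counts dimethyl H3K9 product captured on neutravidin plate; 0% = median of DMSO wells and 100% = 0.3 times that DMSO median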
Active calls of the source: *; . = no result given.

SMILES	AHR act	GAA850 FXN act	SR-BI uptake up	SR-BI DiI inh	JMJD2C inh
CC(=O)NC(Cc1ccccc1C)C(=O)NC1CCN(c2nnnn2-c2ccccc2)CC1 (configuration not stated)	0	1	-4	4	-8
COc1ccccc1NC(=O)c1cnc(Nc2ccccc2OC)c2ccccc12	73*	1	-19	19	7
O=C(Nc1nc2c(F)cc(F)cc2s1)C1CC1	55*	3	13	-13	-19
CC1=C(C#N)C(=O)N(C)C(C)(C)C1	-2	-2	140*	-140	-4
Clc1ccc(N=c2ssnc2Cl)nc1	21	1	-15	15	54*
COc1cc(C(=O)Nc2cccc(NC(=O)c3cccs3)c2)cc(OC)c1OC	.	-3	-78	78*	3
Cc1nn(-c2ccc(N3CCCCC3)nn2)c(C)c1CCC(=O)Nc1ccc(F)c(F)c1	4	5	-49	49	46
O=C1CCCC2=C1Sc1ccc(Cl)cc1N2	44	-3	-45	45	-6
Cc1cc(C)n(-c2nc(NCCO)c3c4c(sc3n2)CCCC4)n1	47*	0	20	-20	1
CCC1CCCCN1C(=O)COC(=O)c1ccc(Br)o1 (configuration not stated)	-1	0	.	-13	5
c1ccc2sc(NN=C3CCCCCC3)nc2c1	51*	0	-9	9	15
CCCOc1ccc(CSCCNC(=S)Nc2ccccc2)cc1	90*	-2	1	-1	15
COc1ccc(CCNC(=O)c2ccc(NC(=O)CC3SC(N4CCCC4)=NC3=O)cc2)cc1OC (configuration not stated)	.	-1	-52	52	.
CCOC(=O)c1cc(C)n(CCc2ccccc2)c1C	-4	5	-80	80*	0
Nc1nc(-c2ccc(Cl)cc2Cl)cn1N	65*	2	-13	13	-7
O=C(CN(C(=O)CNC(=O)c1cccs1)c1ccccc1)NC1CCCCC1	0	-1	.	.	12
COc1ccc(-c2cc(C(F)(F)F)c3c(N)c(C(=O)NCCSC)sc3n2)cc1	62*	3	-62	62	6
CCCCN(CC)CCNC(=O)c1cc2c(=O)[nH]c3ccccc3c2s1	5	0	-88	88*	9
COc1ccc2nc(NC(=O)C3CC(=O)N(c4ccc5c(c4)OCCO5)C3)sc2c1 (configuration not stated)	.	1	-24	24	.
S=C(NCc1cccnc1)c1ccccc1	7	1	-14	14	-3
CCCCc1ccc(NC(=S)Nc2ccc(Nc3ccc(OC)cc3)cc2)cc1	4	0	-81	81*	-7
Cc1cc(CNC(=O)c2cccc3c2C(=O)c2ccc(-c4ccc(F)cc4OCc4ccccc4)cc2S3(=O)=O)c(C(F)(F)F)o1	1	1	-90	90*	.
COc1ccc(-c2ccc3oc(-c4ccsc4)c(-c4ccc(OC)cc4)c3c2)cc1	11	-3	-52	52	18
CSc1ccc(Cl)c(C(=O)NCCCn2ccnc2)c1	3	0	.	.	7
O=C(OCc1ccc(Br)cc1)c1cc([N+](=O)[O-])ccc1N1CCOCC1	.	1	.	.	.
SMILES	AHR act	GAA850 FXN act	SR-BI uptake up	SR-BI DiI inh	JMJD2C inh
CCSc1nnc(CNc2ccc(C)cc2)n1C	75*	3	16	-16	-23
O=C(NN=C1CCCC1)c1ccccc1O	23	3	-36	36	-1
O=C(N/N=C/c1ccccn1)c1sc2ccccc2c1Cl	9	13*	-57	57	5
O=c1[nH]nc(Cc2ncc(C(F)(F)F)cc2Cl)c2ccccc12	2	1	6	-6	3
O=C(Cn1ncc(Cl)c(Cl)c1=O)N1CCN(Cc2ccccc2)CC1	.	-2	25	-25	-1
Cc1ccc(C(=O)O)c(C(=O)Nc2nc3ccccc3s2)c1	9	0	55	-55	3
CNc1nc(N(C)C)nc(N(C)C)n1	15	-1	10	-10	8
O=C(/C=C(/c1ccc(Cl)cc1)n1cncn1)c1ccccc1	64*	3	-9	9	158
Oc1cccc(/C=N/Nc2cccc3cccnc23)c1	.	5	-14	14	-42
COc1cccc(/C=C2\Sc3ccc(C(=O)NCc4cccnc4)cc3N(C)C2=O)c1	10	0	.	.	39
CC(C)(C)c1ccc(NC(=O)CN2C(=O)NC(C)(C3CC3)C2=O)cc1 (configuration not stated)	2	1	22	-22	-5
O=C(O)Cn1cc(/C=C2/NC(=O)N(c3ccc(Cl)cc3)C2=O)c2ccccc21	14	0	17	-17	4
O=C(CN(C1CCCCC1)S(=O)(=O)c1ccc(F)cc1)NCC1CCCO1 (configuration not stated)	.	12*	-63	63	.
COCCN(C(=O)COC(=O)c1ccc(Cl)nc1)c1c(N)n(Cc2ccccc2)c(=O)[nH]c1=O	3	1	21	-21	3
O=[N+]([O-])c1cccc(/C=N/Nc2cc(Cl)nc(-c3ccccc3)n2)c1	13	1	-74	74*	6
CNC(=O)CS(=O)CC(=O)Nc1cc(OC(C)C)c(Cl)cc1Cl (configuration not stated)	-1	1	-16	16	16
FC(F)(F)c1cc(-c2ccccn2)nc2cc(-c3ccccc3)nn12	3	0	-4	4	26
COc1c(Cl)cc(Cl)cc1C(=O)Nc1ccccc1N1CCN(C(C)=O)CC1	1	1	-20	20	2
CCCCCN(C(=O)CCC(=O)OCCOc1cccc(Cl)c1)c1c(N)n(CCCC)c(=O)[nH]c1=O	-1	-1	-35	35	-5
C=CCN(CC=C)C(=S)NC(=O)c1ccc(OC)cc1	51*	2	-19	19	-1
COc1cc(/C=C/C(=O)OCC(=O)c2c(N)n(C)c(=O)n(C)c2=O)ccc1OCC#N	-4	1	-71	71*	3
CC[n+]1c(/C=C/Nc2ccccc2)oc2ccccc21	109*	0	2	-2	6
O=C(COC(=O)c1cc([N+](=O)[O-])ccc1N1CCOCC1)c1ccc(F)cc1	3	1	-84	84*	11

Bioassay records (PubChem BioAssay)
